The values below come from PubChem BioAssay.

The nature of experiment [1]: inhibitors of TNFa-induced NFkB p65 translocation, primary screen, imaging, HUVEC, MLSMR starter and 10KST1 sets (AID 438;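 active = inhibition above 20% together with a positive visual image hit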;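 also: compound added about 3h40 before a 20 min TNFalpha stimulation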;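 as to inhibition: signal is the nuclear over cytoplasmic p65 intensity ratio per well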). Conditions: HUVEC TNFa-induced p65 nuclear translocation; cell count: measured here: nuclei count (cytotoxicity indicator), at 2.08 µM; inhibition: at 2 µM, stronger effect = higher value, 0% TNFa-plus-vehicle, 100% no-TNFa wells.
Experiment [2] in a line: inhibitors of E-selectin induction by TNFa, primary screen, imaging, HUVEC, immunofluorescence, MLSMR starter and 10KST1 sets (AID 487;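 active = visually confirmed hit in the image check and inhibition above 20%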;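 as to inhibition: signal is fraction of cell area covered by stained E-selectin grains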;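 as to nuclei count: 100% = median nuclei count of all wells on the same plate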). Conditions: HUVEC TNFalpha-induced E-selectin immunofluorescence imaging, at 2 µM; inhibition: stronger effect = higher value; nuclei count: measured here: cell number, toxicity.
Experiment [3] in a line: DUSP6 inhibitors restoring Erk phosphorylation by chemical complementation, primary imaging in DUSP6-transfected HeLa (AID 609;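 active = compounds giving at least 50% inhibition in the cell-based MKP-3 phosphatase rescue imaging test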;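 as to inhibition: phospho-Erk level distribution per well compared with pooled transfected vehicle control wells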). As to conditions: HeLa MKP-3 transfected, phospho-Erk imaging KS statistic, at 10 µM, cells stimulated with TPA for 15 min.
In experiment [4] the target is Dual specificity protein phosphatase 6 (Homo sapiens) (UniProt Q16828). Described as above. Conditions: HeLa MKP-3 transfected, phospho-Erk imaging KS statistic; at 10 µM; stronger effect = higher value; cells stimulated with TPA for 15 min.
Dual specificity protein phosphatase 6 (Homo sapiens), sequence (Q16828 whole entry, looked up): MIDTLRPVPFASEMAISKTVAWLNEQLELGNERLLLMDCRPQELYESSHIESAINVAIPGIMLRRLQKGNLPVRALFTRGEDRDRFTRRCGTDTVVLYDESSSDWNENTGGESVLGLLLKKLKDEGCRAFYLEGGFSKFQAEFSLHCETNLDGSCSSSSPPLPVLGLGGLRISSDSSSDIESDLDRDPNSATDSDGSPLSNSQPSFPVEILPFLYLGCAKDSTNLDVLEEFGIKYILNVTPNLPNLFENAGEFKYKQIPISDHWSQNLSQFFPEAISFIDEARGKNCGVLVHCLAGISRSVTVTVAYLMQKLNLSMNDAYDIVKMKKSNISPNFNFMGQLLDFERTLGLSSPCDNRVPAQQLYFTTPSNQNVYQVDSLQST
In experiment [5] the target is Voltage-gated potassium channel subunit beta-2 (Rattus norvegicus) (UniProt P62483). The experiment is described as follows: KvBeta enzyme negative modulators, primary screen, biochemical, NADPH fluorescence (AID 622;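 active = fluorescence slope higher than the sample average by over 3 SD, cut at about -0.22 in these data, passing the limit was not always enough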;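 also: slope of raw intensity against log time taken from 70 to 1610 s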). As to conditions: recombinant KvBeta, 4-cyanobenzaldehyde reduction, at 10 µM, stronger effect = higher value.
Voltage-gated potassium channel subunit beta-2 (Rattus norvegicus), sequence (P62483 whole entry, looked up): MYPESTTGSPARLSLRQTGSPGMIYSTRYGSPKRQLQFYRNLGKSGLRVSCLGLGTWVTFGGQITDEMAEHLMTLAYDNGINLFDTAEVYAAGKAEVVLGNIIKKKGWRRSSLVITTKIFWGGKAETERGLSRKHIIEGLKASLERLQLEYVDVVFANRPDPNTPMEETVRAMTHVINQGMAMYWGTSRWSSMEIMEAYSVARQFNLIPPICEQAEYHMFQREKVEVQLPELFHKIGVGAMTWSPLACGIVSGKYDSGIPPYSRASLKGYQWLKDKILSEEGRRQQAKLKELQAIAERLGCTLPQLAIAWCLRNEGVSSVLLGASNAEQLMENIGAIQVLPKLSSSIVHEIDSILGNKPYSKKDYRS
Experiment [6] has the same target. Nature of the experiment: KvBeta positive modulators, primary screen, biochemical, NADPH fluorescence (AID 623).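 Also: fluorescence intensity change per second fitted from 20 to 320 s.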 As to conditions: Recombinant KvBeta, NADPH fluorescence decrease slope, 10 min; at 10 µM; stronger effect = lower value.
In experiment [7] the target is Alpha-2C adrenergic receptor (Homo sapiens) (UniProt P18825). Nature of the experiment: modulators of alpha2C/GIRK thallium flux, primary screen, cell-based, HEK293 alpha2C/GIRK1/2 (AID 624;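 active = fluorescence slope after compound addition differing from the mean of all screened samples at 99.7% confidence, in either direction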;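 also: slope of fluorescence ratio to pre-addition baseline per second over 15 to 24 s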). As to conditions: thallium flux BTC fluorescence, at 10 µM, actives lie on both sides.
Alpha-2C adrenergic receptor (Homo sapiens), sequence (P18825 whole entry, looked up): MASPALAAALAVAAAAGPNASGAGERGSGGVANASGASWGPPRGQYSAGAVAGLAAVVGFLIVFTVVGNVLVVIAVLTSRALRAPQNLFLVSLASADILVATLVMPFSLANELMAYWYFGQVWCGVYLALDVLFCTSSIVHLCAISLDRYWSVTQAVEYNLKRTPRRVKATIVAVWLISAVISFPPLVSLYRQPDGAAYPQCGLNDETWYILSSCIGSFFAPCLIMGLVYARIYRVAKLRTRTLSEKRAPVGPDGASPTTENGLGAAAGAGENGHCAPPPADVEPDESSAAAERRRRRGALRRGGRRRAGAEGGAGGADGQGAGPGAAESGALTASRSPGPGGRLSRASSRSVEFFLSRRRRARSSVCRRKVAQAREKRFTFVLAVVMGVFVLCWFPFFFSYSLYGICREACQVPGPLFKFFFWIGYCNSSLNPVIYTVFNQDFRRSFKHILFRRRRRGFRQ
A short description of experiment [8]: inhibitors of larval lipid processing in zebrafish, primary screen, whole organism, PED6 fluorescence, gall bladder and intestine (AID 686;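 active = a full or partial loss of lipid-probe fluorescence in the fish gall bladder, intestine or both, judged by eye; inactive = no fluorescence loss, or compound toxic to the fish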;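 also: larvae 5 to 7 days old with five fish per well; signal comes from phospholipase A2 cleavage of quenched PED6 carried via bile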). Conditions: Zebrafish larvae PED6 lipid processing, fluorescence scoring; screened at 20 µM (by protocol). The method in brief: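 system = live zebrafish larvae aged 5-7 days, whole organism | probe or stimulus = ingested quenched lipid PED6 at 100 nM | doses = 20 µM single dose | timing = overnight exposure | detection = fluorescence microscopy with visual scoring of gall bladder and intestine | read-out = visual per-well fluorescence inhibition score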

Experiment [9] is described as follows: inhibitors of Chlamydomonas gravitaxis, primary screen, whole organism, Chlamydomonas reinhardtii, WT vs cilia-less mutant, absorbance, 96-well (AID 463189;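 active = inhibition at or above 50% relative to wild type and mutant plate controls; inactive = inhibition below 50%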;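 also: 0% = wild type cc124 cells in DMSO and 100% = ciliumless bld1 mutant cells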). Conditions: OD600 absorbance, 2 days, at 10 µM, stronger effect = higher value.
The mark [10] stands for this setting: measured here: cell density z-score.
The mark [11] stands for this setting: measured here: nuclear c-Myc green intensity z-score.
The mark [12] stands for this setting: measured here: nuclear pErk red intensity z-score, stronger effect = higher value.

The source made the active and inactive calls.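 The calls were made as follows, unless noted: active = NADPH fluorescence slope more negative than the mean of all samples by about 3 SD, 99.7% confidence; inactive = the rest.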

What is called inhibition is the drop in the measured response relative to a control, in per cent.

Consider `COc1ccc2oc(=O)c(-c3nc(C)cs3)cc2c1`, for which the cell count in experiment [1] came out at 523. Also, the inhibition in experiment [1] was -9.3% (inactive); in experiment [2] it was -79.5% (inactive); in experiment [4] it was -2.07% (inactive); in [9] it was 26.4% (inactive). Further, the nuclei count in experiment [2] amounted to 135%. Further, the z-score in [3] (setting [10]) was -0.969; in experiment [3] (setting [11]), 0.963; in [3] (setting [12]), 1.41. Moreover, the fluorescence slope in experiment [5] was -0.302 (inactive). In experiment [6], the NADPH fluorescence slope is -3.5e-05 (inactive). In addition, the slope in experiment [7] is 0.00534 (inactive). In addition, the result in experiment [8] was inactive.

Regarding `O=C(Nc1nc(=O)c2ccccc2s1)c1ccccc1`, the cell count in [1] is 647. For the same compound, the inhibition in experiment [1] was 5.5% (inactive); in experiment [2], -58.7% (inactive); in [4], 9.61% (inactive); in experiment [9] it was 13.1% (inactive). The same compound gave a nuclei count in experiment [2] of 158%. The values for the z-score in [3] (setting [10]), in experiment [3] (setting [11]) and in [3] (setting [12]) were 0.159, -0.389 and 0.0783, respectively. Further, the fluorescence slope in experiment [5] is -0.505 (inactive). Also, the NADPH fluorescence slope in experiment [6] is -4.5e-05 (inactive). The slope in [7] was 0.00905 (active). The outcome in experiment [8] was inactive.

As to `O=C(O)C1CSC(CCc2ccccc2)N1` (stereo unspecified), the cell count in experiment [1] turned out to be 633. Besides, the inhibition is -7.7% (inactive) in experiment [1], -34.8% (inactive) in [2], 7.83% (inactive) in experiment [4] and 8.25% (inactive) in experiment [9]. Moreover, in experiment [2], the nuclei count was determined as 140%. In addition, the figures for the z-score in experiment [3] (setting [10]), in experiment [3] (setting [11]) and in [3] (setting [12]) were -0.486, 0.112 and 1.29, respectively. For the same compound, the fluorescence slope in experiment [5] is -0.459 (inactive). For the same compound, in experiment [6], the NADPH fluorescence slope is -0.000276 (inactive). Besides, the slope in experiment [7] was 0.00538 (inactive). In addition, the compound was called inactive in experiment [8].

On to `O=S1CCCSC1c1cccnc1` (stereo unspecified), for which the cell count in experiment [1] was determined as 524. Besides, the inhibition is -10.3% (inactive) in [1], -190% (inactive) in experiment [2], 13.9% (inactive) in experiment [4] and 2.49% (inactive) in [9]. In experiment [2], this compound had a nuclei count of 144%. Moreover, the z-score in experiment [3] (setting [10]) was 1.86; in experiment [3] (setting [11]), -0.668; in experiment [3] (setting [12]), -1.2. For the same compound, the fluorescence slope in experiment [5] was -0.507 (inactive). Moreover, in experiment [6], the NADPH fluorescence slope is -1.9e-05 (inactive). Also, the slope in experiment [7] was 0.00681 (inactive). Also, the result in experiment [8] was inactive.

As to `COc1ccccc1C1/C(=C(/O)c2cnn(-c3ccccc3)c2C)C(=O)C(=O)N1CCN(C)C` (stereo unspecified), the cell count in experiment [1] is 498. Besides, the inhibition in experiment [1] was -0.5% (inactive); in experiment [2] it was -189% (inactive); in experiment [4], 10.5% (inactive); in [9], -1.15% (inactive). The nuclei count in experiment [2] came out at 132%. Moreover, the results for the z-score in experiment [3] (setting [10]), in [3] (setting [11]) and in experiment [3] (setting [12]) were 0.414, -0.415 and -0.719, respectively. In addition, the fluorescence slope in experiment [5] is -0.558 (inactive). In [6], the NADPH fluorescence slope was -7e-05 (inactive). For the same compound, in experiment [7], the slope is 0.00448 (inactive). For the same compound, the outcome in experiment [8] is “inactive; toxic”.

For `Cc1ccc(C(C)C)c(OCCNc2nc3c(c(=O)n(C)c(=O)n3C)n2C)c1`, the cell count in [1] was 605. Further, the inhibition in experiment [1] is -26.5% (inactive); in experiment [2], -61.7% (inactive); in experiment [4] it was -4.27% (inactive); in experiment [9], -2.79% (inactive). The nuclei count in [2] turned out to be 165%. Further, the z-score in experiment [3] (setting [10]) is -0.12; in experiment [3] (setting [11]), -0.388; in experiment [3] (setting [12]) it was 2.45. Moreover, the fluorescence slope in [5] is -0.422 (inactive). Moreover, in [6], the NADPH fluorescence slope was -5.2e-05 (inactive). Besides, in [7], the slope is 0.0063 (inactive). Besides, in experiment [8], the result was inactive.

Turning to `CSc1nc2sc3c(c2c(=O)[nH]1)CCC(C)C3` (stereo unspecified), in experiment [1], the cell count was 503. Moreover, the inhibition is -19.4% (inactive) in experiment [1], -109% (inactive) in [2], 20.2% (inactive) in experiment [4] and 3.37% (inactive) in [9]. Besides, the nuclei count in [2] turned out to be 191%. The z-score in [3] (setting [10]) is -1.18; in [3] (setting [11]), 2.07; in experiment [3] (setting [12]), -0.579. The fluorescence slope in [5] is -0.364 (inactive). The NADPH fluorescence slope in experiment [6] is 1.3e-05 (inactive). In addition, the slope in experiment [7] was 0.00953 (active). Besides, the call in [8] was inactive.
